MsrA act = bovine MsrA enzyme activators, primary screen, biochemical, absorbance, HTS | Methionine sulfoxide reductase A (Bos taurus) | purified bovine MsrA, absorbance read-out | activation, % at 10.6 µM | 360,000 compounds, 0.3% hits; in the data active means activation above about 7.5%;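 further: 0% = vehicle and 100% = reference activator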
ARFGAP1 inh = inhibitors of rat ARFGAP1 GAP activity, primary screen, biochemical, fluorescence polarization, GDP tracer | Arfgap1-stimulated ARF1 GTP hydrolysis, GDP FP detection | inhibition, % at 16.5 µM | 360,000 compounds, 0.26% hits;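 active means inhibition above a per-plate limit, mean inhibition of low control wells plus 3 SD, cut at about 25% in these data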;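 further: 0% = DMSO wells with enzyme and 100% = wells lacking Arfgap1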
Target sequence (Q62848 1-136 limits assumed): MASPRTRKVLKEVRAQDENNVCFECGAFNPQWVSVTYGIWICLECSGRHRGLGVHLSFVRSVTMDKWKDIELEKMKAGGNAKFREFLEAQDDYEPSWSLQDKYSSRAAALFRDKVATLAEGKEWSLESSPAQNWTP
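Material: rat Arfgap1 catalytic domain, aa 1-136; also added: human ARF1(Δ1-17)-GTP substrate; compound dosing: one concentration, 16.5 µM, DMSO 1.26%; incubation: GTP hydrolysis reaction 2 h at 25 °C; measured by: Tracer-displacement fluorescence polarization with EDTA stop, 620/688 nm; evaluation: % inhibition from polarization; repeats: one replicate per compound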
MsrA inhibitor = bovine MsrA enzyme inhibitors, primary screen, biochemical, absorbance, HTS. Methionine sulfoxide reductase A (Bos taurus). purified bovine MsrA, absorbance read-out. inhibition, % at 15.5 µM. 360,000 compounds, 0.75% hits. AID 651718, 2012;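 further: 0% = vehicle wells with enzyme and 100% = reference inhibitor wells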
ASAP1 inh = inhibitors of human ASAP1 ArfGAP activity, primary screen, biochemical, fluorescence polarization; Arf-GAP with SH3 domain, ANK repeat and PH domain-containing protein 1 (Homo sapiens), …; ASAP1-stimulated ARF1 GTP hydrolysis, GDP FP detection; inhibition, % at 16.5 µM; 360,000 compounds, 0.19% hits; in the data active means inhibition above about 25%;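 further: 0% = vehicle with enzyme and substrate and 100% = no enzyme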
Target sequence (Q9ULH1 325-724 limits assumed): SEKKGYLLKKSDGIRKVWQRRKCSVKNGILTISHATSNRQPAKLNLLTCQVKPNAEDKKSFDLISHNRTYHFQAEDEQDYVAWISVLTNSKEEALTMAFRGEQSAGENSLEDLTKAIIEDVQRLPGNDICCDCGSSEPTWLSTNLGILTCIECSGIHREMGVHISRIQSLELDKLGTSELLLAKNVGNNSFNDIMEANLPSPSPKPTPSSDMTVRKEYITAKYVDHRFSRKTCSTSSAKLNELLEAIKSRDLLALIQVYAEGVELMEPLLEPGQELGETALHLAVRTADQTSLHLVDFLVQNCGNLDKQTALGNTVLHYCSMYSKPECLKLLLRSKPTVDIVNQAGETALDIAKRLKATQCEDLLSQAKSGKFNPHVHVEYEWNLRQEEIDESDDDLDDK
MsrA inh confirm = bovine MsrA inhibitors, retest, confirmation, biochemical, absorbance, HTS; 2,300 compounds, 41% hits; purified bovine MsrA, absorbance read-out; shares compounds with MsrA inhibitor; inhibition, % at 15.5 µM;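 further: coupled to thioredoxin reductase with NADPH and selenocystamine and DMSO as substrate; 0% = vehicle only and 100% = full effect of reference inhibitor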
Starred values were filed as active, the others as inactive. Most compounds without a hit are left out; they make up all but 1.4% or so of the library. Unless noted, no stated cut-off is given here; in the data, active means inhibition above about 4.5%; inactive means the rest.

`O=C(O)CC1S/C(=N/N=C/c2ccc(-c3ccc(Cl)c([N+](=O)[O-])c3)o2)NC1=O` (configuration not stated) gave MsrA act -5.2, ARFGAP1 inh 4.9, MsrA inhibitor 5.4*, ASAP1 inh -0.7 and MsrA inh confirm 4.5.
Screening CS(=O)(=O)c1ccc(-c2nnc(NC(=O)c3ccc(S(=O)(=O)N4CCCC4)cc3)o2)cc1 returned MsrA act -2.1, ARFGAP1 inh -2.0, MsrA inhibitor 5.1*, ASAP1 inh -0.3 and MsrA inh confirm 4.5.
`O=C(Nc1ccccc1F)C(=Cc1sc(N2CCOCC2)nc1-c1ccccc1)C(=O)Nc1ccccc1F` gave MsrA act -5.9, ARFGAP1 inh 9.3, MsrA inhibitor 4.8*, ASAP1 inh 3.3 and MsrA inh confirm 4.4.
`COc1c(O)cc2oc(-c3ccc(O)cc3)cc(=O)c2c1O` gave MsrA act 0.0, ARFGAP1 inh -0.5, MsrA inhibitor 2.6 and ASAP1 inh 5.8.
Oc1ccc(C=NNc2ccccn2)c(O)c1 was read as MsrA act -1.2, ARFGAP1 inh -11.6, MsrA inhibitor 5.1*, ASAP1 inh 10.9 and MsrA inh confirm 3.2.
`Cc1ccsc1/C=N/n1c(-c2ccccn2)n[nH]c1=S` gave MsrA act 5.1, ARFGAP1 inh 2.0, MsrA inhibitor 2.5 and ASAP1 inh -20.9.
Screening CCOC(=O)NC(NCC(O)c1ccccc1)(C(F)(F)F)C(F)(F)F (configuration not stated) returned MsrA act -4.1, ARFGAP1 inh 3.2, MsrA inhibitor -1.3 and ASAP1 inh 3.6.
Screening CC(=O)NNC(=S)NC(=O)c1ccc(C)cc1 returned MsrA act -0.8, ARFGAP1 inh -7.5, MsrA inhibitor -0.4 and ASAP1 inh -0.4.
O=C(CSC(=S)N1CCCC1)N/N=C/c1c(O)[nH]c(=S)[nH]c1=O was read as MsrA act -1.3, ARFGAP1 inh 6.2, MsrA inhibitor 5.2*, ASAP1 inh 1.5 and MsrA inh confirm 5.2*.
`O=C(O)c1cccc(N/N=C/c2sc(N3CCOCC3)nc2-c2ccccc2)c1` gave MsrA act -14.8, ARFGAP1 inh 6.8, MsrA inhibitor 18.9*, ASAP1 inh -1.5 and MsrA inh confirm 16.9*.
For COc1ccc(/C=N/N=C2/NC(=O)C(CC(=O)O)S2)cc1OCc1ccc(Cl)cc1 (configuration not stated) the results were MsrA act -10.4, ARFGAP1 inh -9.0, MsrA inhibitor 7.3*, ASAP1 inh -6.5 and MsrA inh confirm 5.9*.
Screening Cc1cc(O)c(C(C)C)cc1N=Cc1ccc(N(C)C)cc1 returned MsrA act -4.8, ARFGAP1 inh -11.6, MsrA inhibitor 4.9*, ASAP1 inh -3.8 and MsrA inh confirm 3.7.
For CSc1nc(N2CCOCC2)c2c(c1C#N)CC(C)(C)OC2 the results were MsrA act -2.7, ARFGAP1 inh 13.7, MsrA inhibitor 2.3 and ASAP1 inh -16.3.
Screening COc1cc(C(=O)N/N=C/c2sc(N3CCOCC3)nc2-c2ccccc2)cc(OC)c1OC returned MsrA act -5.4, ARFGAP1 inh 3.9, MsrA inhibitor 6.6*, ASAP1 inh 6.5 and MsrA inh confirm 3.3.
For COc1cc(/C=C2\C(=O)ON=C2c2ccccc2)cc(Br)c1O the results were MsrA act -8.0, ARFGAP1 inh -6.7, MsrA inhibitor 5.5*, ASAP1 inh -0.7 and MsrA inh confirm 2.4.
O=C(N/N=C/c1ccco1)/C(=C/c1cccc([N+](=O)[O-])c1)NC(=O)c1ccccc1 was read as MsrA act -3.1, ARFGAP1 inh -0.5, MsrA inhibitor 5.4*, ASAP1 inh 7.5 and MsrA inh confirm 3.9.
`CC(=O)Nc1cc(OC(C)=O)c2nonc2c1OC(C)=O` gave MsrA act 5.3, ARFGAP1 inh -10.3, MsrA inhibitor 28.5*, ASAP1 inh -9.2 and MsrA inh confirm -0.6.
For C#CCn1c2ccccc2c2nc3ccccc3nc21 the results were MsrA act 3.1, ARFGAP1 inh -1.9, MsrA inhibitor 5.5*, ASAP1 inh -0.6 and MsrA inh confirm 1.5.
`CCC(C)NCCOCCSc1ccc(Cl)cc1` (configuration not stated) gave MsrA act -11.7, ARFGAP1 inh 6.2, MsrA inhibitor -0.4 and ASAP1 inh 14.1.
Oc1ccc(/C=N/Nc2ncc(Br)cn2)c(O)c1 was read as MsrA act -3.9, ARFGAP1 inh 5.0, MsrA inhibitor 6.0*, ASAP1 inh 9.8 and MsrA inh confirm 5.2*.
`COc1cc(CN2C[C@@H](CO)O[C@@H](n3cnc4c(Nc5ccccc5)ncnc43)C2)cc(OC)c1OC` gave MsrA act -2.5, ARFGAP1 inh 9.2, MsrA inhibitor -0.5 and ASAP1 inh -1.6.
Screening O=C(O)c1ccc(N/N=C/c2cccc3nccnc23)cc1 returned MsrA act -8.4, ARFGAP1 inh 1.7, MsrA inhibitor 5.3*, ASAP1 inh 4.8 and MsrA inh confirm 3.8.
Screening COc1ccccc1N1CCN(S(=O)(=O)c2c(C)[nH]c(=O)[nH]c2=O)CC1 returned MsrA act -0.6, ARFGAP1 inh 3.7, MsrA inhibitor -0.5 and ASAP1 inh 4.5.
For C=CCNC1=C(Cl)C(=O)c2ccccc2C1=O the results were MsrA act 1.5, ARFGAP1 inh 6.0, MsrA inhibitor 0.3 and ASAP1 inh -7.7.
For COc1ccc(OCCOc2ccccc2[N+](=O)[O-])cc1 the results were MsrA act -3.6, ARFGAP1 inh -0.8, MsrA inhibitor -0.2 and ASAP1 inh -3.5.
For Cc1nnc(SCC(=O)N/N=C/c2cc(Cl)c(O)c(Cl)c2)s1 the results were MsrA act -6.8, ARFGAP1 inh 2.7, MsrA inhibitor 5.1*, ASAP1 inh -10.3 and MsrA inh confirm 4.7*.
CCOc1cc(/C=N\NC(=O)c2ccc(C)nc2)cc([N+](=O)[O-])c1O was read as MsrA act -3.2, ARFGAP1 inh -7.8, MsrA inhibitor 8.0*, ASAP1 inh 0.6 and MsrA inh confirm 6.4*.
`CCOC1CCCc2oc(-c3ccc(OC)cc3)c(C(=O)NCCCCO)c21` (configuration not stated) gave MsrA act -10.5, ARFGAP1 inh -3.7, MsrA inhibitor 0.7 and ASAP1 inh 1.7.
`Cc1nc(CN(C)Cc2nc(Cc3ccccc3Cl)no2)cs1` gave MsrA act -10.1, ARFGAP1 inh 9.2, MsrA inhibitor -0.6 and ASAP1 inh 7.6.
Screening O=C(N/N=C/c1sc(N2CCOCC2)nc1-c1ccccc1)c1ccccc1Cl returned MsrA act -10.7, ARFGAP1 inh -11.6, MsrA inhibitor 0.3 and ASAP1 inh 6.2.
For Oc1ccc(/C=N/Nc2cc(N3CCOCC3)nc(N3CCOCC3)n2)cc1O the results were MsrA act -5.2, ARFGAP1 inh 6.1, MsrA inhibitor 4.7*, ASAP1 inh -0.4 and MsrA inh confirm 4.0.
`CCOc1ccc(NC(=O)CSc2nc(=O)n(Cc3cccnc3)c3c2CCC3)cc1` gave MsrA act -5.2, ARFGAP1 inh 17.9, MsrA inhibitor -0.6 and ASAP1 inh -1.1.

Screens as filed in PubChem BioAssay.
